Measurements reported in ChEMBL document CHEMBL1811783, “Positive GABA(A) receptor modulators from Acorus calamus and structural analysis of (+)-dioxosarcoguaiacol by 1D and 2D NMR and molecular modeling” (J Nat Prod, 2011).

What was measured:
Assay type in all cases: cell-based
Oocyte [1] = assay: Allosteric modulation of gamma-aminobutyric acid receptor A alpha1beta2gamma2S expressed in Xenopus oocytes assessed as potentiation of GABA-mediated chloride current at 1 uM by voltage clamp assay
In short: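 Rat α1β2γ2S cRNAs (1:1:10) injected into collagenase-defolliculated oocytes, stored at 18 °C, recorded days 1–5. Two-microelectrode voltage clamp at −70 mV in HEPES-buffered bath (pH 7.4). Compound in bath solution with GABA EC5–10 (from a 0.1 μM–1 mM GABA concentration–response) applied by automated fast perfusion at 300 μL/s. Read-out is IGABA potentiation.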

Oocyte [2] = assay: Allosteric modulation of rat gamma-aminobutyric acid receptor A alpha1beta2gamma2S expressed in Xenopus oocytes assessed as potentiation of GABA-mediated chloride current at 0.1 to 1000 uM after 20 secs by voltage clamp assay
In short: (§1)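 Rat α1β2γ2S cRNAs (1:1:10) injected into collagenase-defolliculated Xenopus oocytes, stored at 18 °C, recorded days 1–5. Two-microelectrode voltage clamp at −70 mV in 90 mM NaCl/1 mM KCl/1 mM MgCl2/1 mM CaCl2/5 mM HEPES pH 7.4. Compounds at 0.1–1000 μM co-applied by fast perfusion with GABA at EC5–10, determined from a 0.1 μM–1 mM GABA concentration–response. Read-out: IGABA potentiation.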

[3] = Allosteric modulation of rat gamma-aminobutyric acid receptor A alpha1beta2gamma2S expressed in Xenopus oocytes assessed as potentiation of GABA-mediated chloride current after 20 secs by voltage clamp assay; details: Oocyte; in short: as §1

Compound	Activity (Oocyte [1])	Emax (Oocyte [2])	EC50 [3]
Cc1nnc2n1-c1ccc(Cl)cc1C(c1ccccc1Cl)=NC2	253%		
CC1=CC[C@]2(CC1=O)[C@@H](C)CC[C@H]2C(C)C		241%	34 µM
CC1=C2[C@H](/C=C(\C)C(=O)O)CC[C@@H](C)[C@H]2CC1	400%		
C/C=C\c1cc(OC)c(OC)cc1OC [CIS-ASARONE]		1200%	172 µM
C=C1CC/C=C(\C)CC[C@@H](C(C)C)C(=O)C1		886%	135 µM
CCc1cc2c(s1)N(C)C(=O)CN=C2c1ccccc1Cl	260%		
Cc1ncc2n1-c1ccc(Cl)cc1C(c1ccccc1F)=NC2	342%		
C[C@@H]1CCC2=C1C=C1C(C)(C)OO[C@@]1(O)C[C@H]2C		588%	65.3 µM
C=C[C@]1(C)CC[C@@H](C(C)C)C(=O)[C@H]1C(=C)C		669%	64.8 µM
C=C[C@]1(C)CC[C@@H](C(C)C)C(=O)C1=C(C)C		164%	109 µM
